The text below walks through data of PubChem BioAssay AID651654 (Broad Institute, 2012).

The whole screen tested about 360,000 compounds, of which about 740 (0.21%) were called active.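 How the source made its calls: active means mean lysis activity across replicates of at least 80%, whatever share of replicates individually reach that level; inactive means mean lysis activity below 80%.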 The list comes from a sample in which actives are over-represented; it also holds similar structures and randomly drawn compounds.

This assay is described as follows: Cryptococcus neoformans cell lysis inducers, primary screen, AK release luminescence, single concentration (AID 651654). The note with it: C. neoformans lysis, adenylate kinase release luminescence, 4 h; at 15 µM; stronger effect = higher value; normalised: neutral wells 0, clomiphene wells 100. The procedure, abridged: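 Material – Cryptococcus neoformans yeast cells · Quantity – 5 × 10^6 yeast cells/mL · Buffer or medium – YPD medium · Compound – single dose · Timing – 4 h static compound exposure, 37 °C, read 1 h post-reagent · Signal – adenylate kinase release luminescence · Read-out basis – lysis from increased AK signal · Benchmarks – Clomiphene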
On to `O=C(NCc1cccc(F)c1)[C@H]1[C@H](CO)[C@H]2Cn3c(cccc3=O)[C@@H]1N2`, for which the lysis activity is 0.27% (inactive).
The result for `CCCNC(=O)C[C@H]1C[C@@H]2c3cc(NC(=O)C4CCOCC4)ccc3O[C@@H]2[C@H](CO)O1` reads 1.8% (inactive).
The result for `O=C(C[C@H]1C=C[C@H](NS(=O)(=O)c2ccc(F)cc2)[C@H](CO)O1)NCc1ccncn1` reads -3.14% (inactive); that for `O=C(C[C@@H]1C[C@H]2c3cc(NC(=O)Nc4ccccc4)ccc3O[C@H]2[C@@H](CO)O1)NCc1cccnc1`, -4.19% (inactive).
For the compound `COc1cccc(NC(=O)C[C@H]2CC[C@@H]3[C@@H](COc4ccc(NC(=O)C5CCOCC5)cc4C(=O)N3C)O2)c1`, the lysis activity was 1.2% (inactive).
The same measure for `CC(C)NC(=O)N(C)C[C@H]1Oc2cc(-c3cncnc3)ccc2S(=O)(=O)N([C@@H](C)CO)C[C@H]1C`: -2.43% (inactive); for `CC(=O)N(C)C[C@@H]1Oc2cc(-c3cncnc3)ccc2S(=O)(=O)N([C@@H](C)CO)C[C@H]1C`: 0.747% (inactive).
Turning to `C[C@H](CO)N1C[C@H](C)[C@@H](CN(C)Cc2ccc(C(=O)Nc3ccccc3N)cc2)Oc2c(NC(=O)C3CC3)cccc2C1=O`, the lysis activity is -0.959% (inactive).
The same measure for `C[C@H]1CN([C@@H](C)CO)C(=O)c2cccc(NC(=O)Nc3ccccc3)c2O[C@@H]1CN(C)S(=O)(=O)c1ccc(F)cc1`: -1.52% (inactive); for `Cn1cnc(CCNC(=O)C[C@@H]2CC[C@@H]3[C@H](COC[C@@H](O)CN3C(=O)Nc3ccccc3)O2)c1`: 1.75% (inactive).
The result for `C[C@H](CO)N1C[C@H](C)[C@H](CN(C)S(C)(=O)=O)Oc2ccc(NC(=O)Nc3ccc(F)cc3)cc2C1=O` reads 0.358% (inactive).
The result for `CCNC(=O)C[C@@H]1CC[C@H]2[C@@H](COc3ccc(NC(=O)Cc4cccs4)cc3C(=O)N2C)O1` reads -1.39% (inactive); that for `O=C(CN1CCOCC1)NC[C@@H]1N[C@@H](CO)[C@@H]1c1ccc(-c2ccccc2)cc1`, 4.94% (inactive).
`C[C@H]1CN([C@@H](C)CO)S(=O)(=O)c2ccc(C3=CCCC3)cc2O[C@H]1CN(C)Cc1cccc(C(=O)O)c1`: the lysis activity is 0.868% (inactive).
As for `O=C(Nc1ccc(F)cc1)N1C[C@H]2[C@@H](c3ccccc31)[C@@H](CO)N2Cc1cocn1`, the lysis activity is 94.8% (active).
Regarding `CCNC(=O)C[C@@H]1CC[C@H]2[C@@H](COc3ccc(NC(=O)c4ccccc4Cl)cc3C(=O)N2C)O1`, the lysis activity was 13.7% (inactive).
The same measure for `CNC(=O)C[C@H]1CC[C@H]2[C@H](COc3ccc(NC(=O)c4cc(C)on4)cc3C(=O)N2C)O1`: 83.7% (active); for `CCCC(=O)Nc1ccc2c(c1)C(=O)N(C)[C@@H]1CC[C@H](CC(=O)Nc3cn(C)nc3C)O[C@H]1CO2`: 6.15% (inactive).
On to `CCCNC(=O)[C@@H]1[C@@H](CO)[C@@H]2Cn3c(cccc3=O)[C@H]1N2C(=O)Nc1cc(F)ccc1F`, for which the lysis activity is 92.3% (active).
The same measure for `C[C@H](CO)N1C[C@H](C)[C@@H](CN(C)CC2CCOCC2)Oc2ncc(C#Cc3ccc(F)cc3)cc2C1=O`: 1.59% (active).
The same measure for `Cc1ccc(S(=O)(=O)Nc2ccc3c(c2)C(=O)N([C@@H](C)CO)C[C@H](C)[C@H](CN(C)C(=O)Nc2ccc(C(F)(F)F)cc2)O3)cc1`: 100% (active).
On to `C[C@H](NC(=O)C[C@@H]1C=C[C@H](NC(=O)CN2CCOCC2)[C@H](CO)O1)c1ccccc1`, for which the lysis activity is 131% (active).
The same measure for `O=C(C[C@H]1CC[C@H](NC(=O)C2CCC2)[C@@H](CO)O1)Nc1nccs1`: 5.79% (inactive).
The same measure for `COc1ccc(NC(=O)N[C@@H]2C=C[C@H](CC(=O)NC3CCC3)O[C@@H]2CO)cc1`: -0.593% (inactive).
For `CC(=O)N1[C@H](CO)[C@H](c2ccc(-c3ccccc3)cc2)[C@H]1CNC(=O)C1CC1`, the lysis activity is 90.2% (active).
The same measure for `O=C(Nc1ccccc1)N1C[C@H]2[C@@H](c3ccccc31)[C@@H](CO)N2Cc1cocn1`: -2.69% (inactive).
Take `N#C[C@@H]1[C@@H](c2ccc(-c3ccccc3)cc2)[C@@H](CO)N1C(=O)Cc1ccccc1`: the lysis activity is 0.072% (inactive).
The same measure for `CCCN(C)C[C@H]1OCCCC[C@H](C)Oc2ccc(NS(=O)(=O)c3ccc(C)cc3)cc2C(=O)N([C@@H](C)CO)C[C@H]1C`: -0.143% (inactive); for `COc1cccc(S(=O)(=O)Nc2ccc3c(c2)[C@@H]2C[C@@H](CC(=O)NC4CCCCC4)O[C@H](CO)[C@@H]2O3)c1`: 2.9% (inactive); for `COCC(=O)Nc1ccc2c(c1)[C@H]1C[C@H](CC(=O)OC)O[C@@H](CO)[C@H]1O2`: -5.98% (inactive).
The same measure for `C[C@H]1CN([C@@H](C)CO)C(=O)c2ccccc2-c2ccccc2CO[C@H]1CN(C)S(=O)(=O)c1cccc(C#N)c1`: 82.9% (active); for `CNC[C@H]1Oc2cc(C#Cc3ccccn3)ccc2S(=O)(=O)N([C@H](C)CO)C[C@@H]1C`: -3.09% (inactive).
As for `C[C@H]1CN([C@@H](C)CO)C(=O)c2cccc(NC(=O)Nc3ccccc3)c2O[C@@H]1CN(C)S(C)(=O)=O`, the lysis activity was 0.333% (inactive).
The result for `Cc1noc(C)c1NC(=O)Nc1ccc2c(c1)C(=O)N([C@@H](C)CO)C[C@H](C)[C@H](CN(C)S(=O)(=O)c1ccc(Cl)cc1)O2` reads 96.2% (active); that for `CC(=O)N1[C@H](CO)[C@@H](c2ccc(-c3ccc(F)cc3)cc2)[C@H]1CNC(=O)C1CC1`, -1.15% (inactive).
As for `C[C@@H]1CN([C@H](C)CO)C(=O)c2cccc(NS(=O)(=O)c3cn(C)cn3)c2O[C@H]1CN(C)CC1CC1`, the lysis activity was -3.67% (inactive).
The result for `C[C@@H](NC(=O)C[C@H]1CC[C@@H](NC(=O)Cc2ccccn2)[C@@H](CO)O1)c1ccccc1` reads 105% (active).
